Assay results: article PMC9371723 (Proceedings of the National Academy of Sciences of the …, 2022)
One block for each compound: values may come before it.

Columns and labels:
[1] = tested on: TAA1; settings: cited from earlier work
[2] = tested on: YUC monooxygenase; settings: YUC monooxygenase inhibitors; cited from earlier work
[3] = tested on: Arabidopsis thaliana seedlings; experiment: Primary and lateral root growth of Arabidopsis seedlings; format: in vivo; settings: IAA at 0.05 µM
Outline: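 Primary root: seedlings grown vertically 6–8 d at 24 °C, continuous light, on GM plates with test compound (5 µM estradiol added for inducible lines); length recorded from photographs. Lateral root: seedlings grown vertically 6 d, moved to horizontal GM plates (2 g/L gellan gum) with chemicals for 2 d at 24 °C; lateral roots counted and primary root length measured.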

[4] = tested on: Rice (Oryza sativa cv. Nipponbare) seedlings; experiment: Rice seedling primary root and mesocotyl assays; format: in vivo
Outline: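 Rice cv. Nipponbare seeds sterilised 20 min in 6% hypochlorite, rinsed, then germinated 2 d in sterile water at 28 °C in the dark. Mesocotyl: seedlings submerged 5 d in water with chemicals. Root: seedlings grown on 0.6% water agar with chemicals (n = 11). Both at 25 °C, 18 h light/6 h dark.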

[5] = biological target: AtTIR1–IAA7 peptide (Arabidopsis thaliana, UniProt Q570C0); experiment: SPR analysis of auxin-induced TIR1-IAA7 degron peptide interaction; format: binding
Sequence of AtTIR1–IAA7 peptide (Q570C0 whole entry, other chains not shown, the tested form may be a part): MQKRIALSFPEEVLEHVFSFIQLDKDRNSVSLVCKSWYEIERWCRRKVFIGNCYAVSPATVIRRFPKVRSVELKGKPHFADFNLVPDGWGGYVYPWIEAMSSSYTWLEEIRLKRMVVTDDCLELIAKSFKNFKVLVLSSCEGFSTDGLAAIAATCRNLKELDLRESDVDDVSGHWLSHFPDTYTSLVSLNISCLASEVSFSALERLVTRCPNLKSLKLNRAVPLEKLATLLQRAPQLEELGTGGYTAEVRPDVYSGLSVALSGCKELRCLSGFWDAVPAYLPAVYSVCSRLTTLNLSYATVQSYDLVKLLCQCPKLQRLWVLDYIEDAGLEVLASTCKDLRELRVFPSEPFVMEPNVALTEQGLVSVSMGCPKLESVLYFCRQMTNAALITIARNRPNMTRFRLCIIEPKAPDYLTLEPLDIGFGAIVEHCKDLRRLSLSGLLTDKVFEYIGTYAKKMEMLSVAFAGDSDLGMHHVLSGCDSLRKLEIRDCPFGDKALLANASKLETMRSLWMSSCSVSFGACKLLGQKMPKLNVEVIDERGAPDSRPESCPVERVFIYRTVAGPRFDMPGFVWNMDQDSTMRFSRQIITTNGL
Sequence of AtTIR1–IAA7 peptide (Q39255 whole entry partner, other chains not shown, the tested form may be a part): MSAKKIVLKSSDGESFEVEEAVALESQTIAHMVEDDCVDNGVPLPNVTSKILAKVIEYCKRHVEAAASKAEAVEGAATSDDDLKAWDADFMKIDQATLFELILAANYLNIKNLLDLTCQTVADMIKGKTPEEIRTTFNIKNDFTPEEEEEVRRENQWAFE

[6] = tested on: DII-VENUS fusion reporter protein; settings: IAA application; cited from earlier work
[7] = tested on: Physcomitrium patens; experiment: Moss GH3::GUS reporter line phenotype; format: in vivo; settings: 10 μM, 15 d
Outline: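 P. patens GH3::GUS reporter colonies cultured 15 d on BCDATG medium (0.8% agar) with or without 10 µM test compound and 10 µM IAA. GUS visualised histochemically with X-Gluc; ectopic leafy-like primordia scored.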

[8] = tested on: AtGH3.3, IAA19, YUC6 expression; experiment: qRT-PCR of auxin-related genes in Arabidopsis; format: in vivo; settings: after 60 min of treatment
Outline: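 Seedlings from vertical GM plates moved to liquid GM for 24 h, then harvested at intervals (10–60 min) after test compound was added. SYBR qRT-PCR: 95 °C 20 s, then 40 cycles of 95 °C 3 s and 60 °C 30 s. ΔΔCt normalised to UBQ10; n = 4, Tukey HSD vs mock.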

[9] = biological target: AtAFB5–IAA7 (Arabidopsis thaliana, UniProt Q9LTX2); experiment: SPR analysis of auxin-induced AFB5-IAA7 degron peptide interaction; format: binding
Sequence of AtAFB5–IAA7 (Q9LTX2 whole entry, other chains not shown): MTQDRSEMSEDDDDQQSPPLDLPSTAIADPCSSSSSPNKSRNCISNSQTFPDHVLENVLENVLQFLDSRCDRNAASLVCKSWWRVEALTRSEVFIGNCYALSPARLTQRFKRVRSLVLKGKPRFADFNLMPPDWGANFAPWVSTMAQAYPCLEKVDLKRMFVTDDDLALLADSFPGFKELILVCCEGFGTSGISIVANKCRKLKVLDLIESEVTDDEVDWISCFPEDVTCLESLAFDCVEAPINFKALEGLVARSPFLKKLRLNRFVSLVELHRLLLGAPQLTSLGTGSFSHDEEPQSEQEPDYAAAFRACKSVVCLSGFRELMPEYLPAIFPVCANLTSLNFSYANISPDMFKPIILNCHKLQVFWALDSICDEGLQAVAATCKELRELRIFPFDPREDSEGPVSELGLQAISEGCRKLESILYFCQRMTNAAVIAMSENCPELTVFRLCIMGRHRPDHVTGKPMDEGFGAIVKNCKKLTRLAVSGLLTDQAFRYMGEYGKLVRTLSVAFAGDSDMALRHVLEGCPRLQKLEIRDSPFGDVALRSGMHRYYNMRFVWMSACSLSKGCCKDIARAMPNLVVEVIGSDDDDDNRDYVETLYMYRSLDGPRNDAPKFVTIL
Sequence of AtAFB5–IAA7 (Q39255 whole entry partner, other chains not shown): as the sequence (Q39255 whole entry partner, other chains not shown, the tested form may be a part) above

[10] = tested on: Arabidopsis mutants tir1-1 afb2-1, axr1-3, sav3-2, yucQ; experiment: Lateral root formation in auxin signaling and biosynthesis mutants; format: in vivo, Arabidopsis thaliana
Outline: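 Signalling and biosynthesis mutant seedlings, 4 d old, incubated with test compound for 3 more days. sav3-2 co-treated with 1 µM yucasinDF; yucQ co-treated with 1 µM kynurenine. Read-out was lateral root formation.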

[11] = tested on: auxin-conjugating GH3s; settings: competitive inhibitor; cited from earlier work
[12] = tested on: AtGH3.11/JAR1; settings: cited from earlier work
[13] = tested on: endogenous IAA; settings: within 30 min; cited from earlier work

Compound: Nc1ccccc1C(=O)C[C@H](N)C(=O)O [L-kynurenine]
inhibition of TAA1 [1]: competitively inhibit

Compound: OB(O)c1ccc(Oc2ccccc2)cc1 [PPBo]
IAA production [2]: block IAA production

effect on TIR1–IAA7 peptide association and dissociation [5]: promotes interaction
effect on AFB5–IAA7 peptide association and dissociation [9]: promotes interaction
Compound: O=C(O)Cc1c[nH]c2ccccc12 [IAA, indole-3-acetic acid]
lateral root formation in WT roots [3]: promoted lateral root formation
mesocotyl elongation in rice ([4]; aerial part of rice seedlings): promoted mesocotyl elongation
primary root elongation in rice ([4]; rice roots): suppressed primary root elongation
time to decomposition of DII-VENUS after application [6]: ≤ 10 min
ectopic formation of leafy-like primordia [7]: has not been induced
expression of auxin biosynthesis gene YUC6 [8]: down-regulated
lateral root formation in sav3-2 and yuc Q mutants ([10]; auxin biosynthesis mutants): induced by IAA to a similar extent as WT plants
lateral root formation in tir1-1 afb2-1 and axr1-3 mutants ([10]; auxin signaling mutants): showed resistance

Compound: Nc1ncnc2c1ncn2[C@@H]1O[C@H](COP(=O)(O)OCCc2c[nH]c3ccccc23)[C@@H](O)[C@H]1O [AEIP, Adenosine-5-[2-(1H-indol-3-yl)ethyl]phosphate]
in vitro activity against auxin-conjugating GH3s [11]: micromolar range

Compound: COCCC(=O)N1C[C@@H]2C[C@H](C1)c1ccc(NC(=O)c3ccc(-c4ccccc4)cc3)c(=O)n1C2 [jarin-1]
inhibition of AtGH3.11/JAR1 [12]: selectively inhibits

Compound: S=c1nc(-c2ccc(Cl)cc2)[nH][nH]1 [yucasin]
endogenous IAA level [13]: decreased the endogenous IAA to almost basal level
